# Results of several laboratories.
SMILES,test,test system,setting,quantity,value
CC[C@@H]1CN(C(=O)NCC(F)(F)F)C[C@@H]1c1cnc2cnc3[nH]ccc3n12,,"beagle dog, plasma","oral, 1 mg/kg, single dose",MRT(0-inf),11.6 h
CCCC(CCC)C(=O)OCC1(CO)C/C(=C\c2ccc(C(F)(F)F)cc2)C(=O)O1 (centres unmarked),general toxicity,nude mouse,intraperitoneal,MTD,12 mg/kg/day
CC[C@H](C)[C@H](NC(=O)[C@H](Cc1ccccc1)NC(=O)[C@H](Cc1ccc(O)cc1)NC(=O)[C@@H]1CCCN1C(=O)[C@@H](N)Cc1ccc(O)cc1)C(=O)N[C@H](CCCCN)C(=O)N[C@@H](CC(C)C)C(=O)NCC(=O)N[C@H](CCCCN)C(=O)NCC(=O)N[C@@H](CCC(=O)O)C(=O)N[C@H](C(=O)N[C@@H](CC(N)=O)C(=O)N[C@@H](CC(C)C)[C@@H](O)CC(=O)N[C@H](C(=O)N[C@@H](C)C(=O)N[C@@H](CCC(=O)O)C(=O)N1CCC[C@@H]1C(=O)N[C@@H](CCCCNC(=O)CCC(=O)O[C@H]1CC[C@@]2(C)C(=CC[C@H]3[C@@H]4CC[C@H]([C@H](C)CCCC(C)C)[C@@]4(C)CC[C@@H]32)C1)C(N)=O)C(C)C)C(C)C,,aqueous buffer,pH 6.5,thermodynamic solubility,55 µg/mL
O=C(NCCN1CCCC1)c1cc(-c2ccc(CN3CCOCC3)cc2)nc2ccc(F)cc12,,"male beagle dog, blood","oral, 3 mg/kg",Tmax,4 h
CC[C@H](C)[C@H](NC(=O)[C@H](Cc1ccccc1)NC(=O)[C@H](Cc1ccc(O)cc1)NC(=O)[C@@H]1CCCN1C(=O)[C@@H](N)Cc1ccc(O)cc1)C(=O)N1CCC[C@H]1C(=O)N[C@@H](CC(C)C)C(=O)NCC(=O)NCC(=O)N[C@H](CCCCN)C(=O)N[C@@H](CCC(=O)O)C(=O)N[C@H](C(=O)N[C@@H](CC(N)=O)C(=O)N[C@@H](CC(C)C)[C@@H](O)CC(=O)N[C@H](C(=O)N[C@@H](C)C(=O)N[C@@H](CCC(=O)O)C(=O)N1CCC[C@@H]1C(=O)N[C@@H](CCCCNC(=O)CCC(=O)O[C@H]1CC[C@@]2(C)C(=CC[C@H]3[C@@H]4CC[C@H]([C@H](C)CCCC(C)C)[C@@]4(C)CC[C@@H]32)C1)C(N)=O)C(C)C)C(C)C,,aqueous buffer,pH 6.5,thermodynamic solubility,< 1 µg/mL
Cn1nc(C(F)(F)F)cc1-c1ccc(OCc2ccc(Cl)cc2)c(-c2cc(C(F)(F)F)cc(C(F)(F)F)c2)c1O,general toxicity,CD-1 mouse,oral,MTD,240 mg/kg/day
CCn1c(=O)c(-c2cc(NC(=O)Nc3ccccc3)c(F)cc2Br)cc2cnc(NC)cc21,,"beagle dog, plasma","oral, 5 mg/kg, single dose",Tmax,2.25 h
C[C@]12CCCN1CC1=NNC(=O)c3cc(F)cc4[nH]c2c1c34,,"male Sprague-Dawley rat, brain","intravenous, 1 mg/kg",unbound tissue/plasma ratio,0.134
CC[C@H](C)[C@H](NC(=O)[C@H](CO)NC(=O)[C@H](CCCNC(=N)N)NC(C)=O)C(=O)N[C@H]1CSSC[C@@H](C(=O)N[C@H](C(N)=O)[C@@H](C)O)NC(=O)[C@H](CCCNC(=N)N)NC(=O)[C@H](Cc2c[nH]cn2)NC(=O)[C@H](C)NC(=O)CNC(=O)[C@H](Cc2c[nH]c3ccccc23)NC(=O)[C@H](CC(=O)O)NC(=O)[C@H](CCC(N)=O)NC(=O)[C@H](Cc2cn(C)c3ccccc23)NC(=O)[C@H](C(C)C)NC1=O,absorbance,water,,thermodynamic solubility,> 500 µM
N#C[C@@]1(c2ccc3c(N)ncnn23)O[C@H](CO)[C@@H](O)[C@H]1O,,"dog, plasma","intravenous, 2 mg/kg",MRT(0-inf),3.93 h
Cc1cc(Nc2ccc(S(F)(F)(F)(F)F)cc2)n2nc(C(C)(F)F)nc2n1,general toxicity,mouse,"oral, multiple doses",MTD,> 200 mg/kg
CC(C)S(=O)(=O)c1ccc(S(=O)(=O)N2CCC[C@@H](C(=O)N3CCC(F)(F)CC3)C2)cc1,general toxicity,mouse,oral,MTD,10 mg/kg
CC[C@H](C)[C@H](NC(=O)[C@H](Cc1ccccc1)NC(=O)[C@H](Cc1ccc(O)cc1)NC(=O)[C@@H]1CCCN1C(=O)[C@@H](N)Cc1ccc(O)cc1)C(=O)N1CCC[C@H]1C(=O)N[C@@H](CC(C)C)C(=O)NCC(=O)N[C@H](CCCCN)C(=O)NCC(=O)N[C@@H](CCC(=O)O)C(=O)N[C@H](C(=O)N[C@@H](CC(N)=O)C(=O)N[C@@H](CC(C)C)[C@@H](O)CC(=O)N[C@H](C(=O)N[C@@H](C)C(=O)N[C@@H](CCC(=O)O)C(=O)N1CCC[C@@H]1C(=O)N[C@@H](CCCCNC(=O)CCC(=O)O[C@H]1CC[C@@]2(C)C(=CC[C@H]3[C@@H]4CC[C@H]([C@H](C)CCCC(C)C)[C@@]4(C)CC[C@@H]32)C1)C(N)=O)C(C)C)C(C)C,,aqueous buffer,pH 6.5,thermodynamic solubility,11 µg/mL
C=C1C[C@H](O)[C@H](Br)C(C)(C)[C@@]12CCC(C)=C(Cl)C2,general toxicity,female CD-1 mouse,"intraperitoneal, single dose",MTD,65 mg/kg
